Compound activity as filed in PubChem BioAssay.
SENP6 inh: SENP6 protease inhibition. AID 2599. Q9GZR1. Recombinant SENP6 catalytic domain, aminoluciferin luminescence. inhibition, % at 10 µM. 330,000 tested, 1.8% active;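 active = inhibition above about 50% at the single tested dose, limit read from the data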
SENP8 block-1: inhibitors of human SENP8 protease. 360,000 tested, 0.64% active. recombinant SENP8, Nedd8 substrate fluorescence. inhibition, % at 20 µM. Q96LD8; in the data active = inhibition mostly above about 40%, no sharp cut-off; inactive = mostly below about 27%
SENP7 block: SENP7 protease inhibition; recombinant SENP7, Z-RLRGG-aminoluciferin luminescence, 40 min; inhibition, % at 5 µM; 330,000 tested, 1.5% active; AID 434973;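 active = inhibition above about 50% at the single test dose, limit read from the data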
Target sequence (Q9BQF6 706-1050 limits assumed): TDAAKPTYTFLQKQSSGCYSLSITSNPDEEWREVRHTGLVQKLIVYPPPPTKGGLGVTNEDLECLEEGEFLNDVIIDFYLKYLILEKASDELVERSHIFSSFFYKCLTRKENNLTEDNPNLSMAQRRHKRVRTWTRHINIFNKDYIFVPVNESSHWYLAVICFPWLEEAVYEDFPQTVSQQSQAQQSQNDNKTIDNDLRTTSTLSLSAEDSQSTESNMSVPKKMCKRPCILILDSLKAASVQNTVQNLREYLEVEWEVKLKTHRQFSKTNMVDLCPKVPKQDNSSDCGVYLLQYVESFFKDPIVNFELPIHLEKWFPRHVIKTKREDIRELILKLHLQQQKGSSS
SENP8 block-2: SENP8 protease inhibition; Q96LD8; purified SENP8, Z-RLRGG-aminoluciferin cleavage, luminescence; inhibition, % at 10 µM; 330,000 tested, 1.2% active; AID 2540; in the data active = inhibition above about 50%
SENP1 FRET inh: blocks the human SENP1 SUMO protease catalytic domain; Q9P0U3; recombinant SENP1 catalytic domain, CyPet-SUMO1-YPet FRET cleavage; inhibition, % at 10 µM; 360,000 tested, 0.21% active; AID 624204;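 active = inhibition at least 30% at 10 µM, raw YFP signal under a set limit, fluorescence ratio 0.5 to 1.5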
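Material: hSENP1 catalytic domain, recombinant; medium: Tris pH 8 with BME, BSA, NP40 and catalase; compound: single concentration of 10 µM compound, 0.5% DMSO final; technique: FRET read of cyan and yellow fluorescence; timing: 50 min enzyme reaction, room temperature, light-protected; reagent: SFCypet-SUMO1-SFYpet substrate at 25 nM; control set: no-enzyme low, enzyme-DMSO high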
Platelet DG rel: modulates dense granule release in human platelets; inhibition, %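 (compounds screened at 7.5 µM in platelet-rich plasma)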; 300,000 tested, 0.22% active; AID 1663; human platelet-rich plasma, SFLLRN dense granule ATP release, luminescence;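 active = mean replicate score, as percent of positive control, at or above 50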
SENP8 confirm: confirmation of human SENP8 protease inhibitors. shares compounds with SENP7 block. inhibition, % at 12.5 µM. AID 488912. Recombinant SENP8, Z-RLRGG-aminoluciferin luminescence, 60 min. 6,200 tested, 40% active;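 active = mean inhibition across replicates above about 50%, limit read from the data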
SENP6 conf: human SENP6 inhibition, confirmed. shares compounds with SENP7 block. recombinant SENP6, Z-RLRGG-aminoluciferin luminescence. inhibition, % at 12.5 µM. 6,200 tested, 58% active
SENP7 conf: human SENP7 inhibition, confirmed | shares compounds with SENP7 block | recombinant SENP7, Z-RLRGG-aminoluciferin luminescence, 40 min | inhibition, % at 12.5 µM | 6,200 tested, 69% active | AID 488917
Casp3 SENP sel: selectivity test for SENP inhibitors: human caspase-3 inhibition; purified caspase-3, Z-DEVD-aminoluciferin luminescence, 60 min; shares compounds with SENP7 block; 6,200 tested, 60% active; inhibition, % at 12.5 µM;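 active = mean inhibition above about 50%, limit read from the data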
Target sequence (P42574 28-227 limits assumed): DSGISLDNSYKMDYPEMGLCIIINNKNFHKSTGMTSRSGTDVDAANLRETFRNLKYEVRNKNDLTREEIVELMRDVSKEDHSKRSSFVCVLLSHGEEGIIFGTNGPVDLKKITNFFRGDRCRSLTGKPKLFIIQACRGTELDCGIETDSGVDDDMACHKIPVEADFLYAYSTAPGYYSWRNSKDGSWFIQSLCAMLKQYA
SENP luc ctr: interferes with luciferase luminescence in SENP counter-screen; 6,200 tested, 39% active; Pre-incubated SENP8/Z-RLRGG-aminoluciferin, luciferase luminescence interference; inhibition, % at 12.5 µM; AID 488919; shares compounds with SENP7 block;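 active = mean inhibition above about 50% when retested at one dose, limit read from the data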
Hits are given with their value; 0 = inactive; - = no result shown. A selection: hits, their analogues and other compounds. The true share with any hit is near 2.6%.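 The calls were made as follows, unless noted: active = mean inhibition above about 50% in the one-dose retest (limit read from the data); inactive = the rest.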

SMILES | SENP6 inh | SENP8 block-1 | SENP7 block | SENP8 block-2 | SENP1 FRET inh | Platelet DG rel | SENP8 confirm | SENP6 conf | SENP7 conf | Casp3 SENP sel | SENP luc ctr
O=C(CCS(=O)(=O)c1ccccc1)Nc1ncc([N+](=O)[O-])s1 | 0 | 0 | 0 | 0 | 0 | 0 | - | - | - | - | -
Cc1nc(Cl)cc(N/N=C/c2ccc(O)cc2O)n1 | 97.1 | 0 | 94.5 | 93.1 | 0 | 0 | 91.9 | 92.3 | 100.3 | 92.2 | 91.6
COc1ccc(Cn2c(O)c(C=Nc3ccc(O)cc3)c3ccccc3c2=O)cc1 | 67 | 0 | 0 | 0 | 0 | 0 | 0 | 0 | 0 | 0 | 0
Nc1nc(-c2ccccc2)c(-c2ccccc2)s1 | 0 | 0 | 0 | 0 | 0 | 0 | - | - | - | - | -
Cc1ccc2c(Cl)c(C(=O)N/N=C/c3cccn3C)sc2c1 | 0 | 0 | 84 | 0 | 0 | 0 | 0 | 0 | 0 | 0 | 0
O=C(NCc1ccccc1)c1cc2ccc(O)cc2oc1=O | 95 | 0 | 96 | 97 | 0 | 0 | 98 | 98 | 102 | 98 | 97
CCOC(=O)c1nn(-c2ccc3c(c2)OCCO3)cc1O | 0 | 0 | 0 | 0 | 0 | 0 | - | - | - | - | -
O=C(c1cc2c(s1)CCCCC2)N1CCN(c2ncccn2)CC1 | 0 | 0 | 0 | 0 | 0 | 0 | - | - | - | - | -
COc1ccc(-c2cc(=O)c3ccccc3[nH]2)cc1 | 0 | 0 | 0 | 0 | 0 | 0 | - | - | - | - | -
COc1ccc(/C=C/C(=O)c2ccccc2O)cc1 | 81 | 0 | 67 | 64 | 0 | 0 | 88 | 84 | 84 | 0 | 0
Cc1[nH]n(-c2ccc([N+](=O)[O-])cc2)c(=O)c1C=NCC1CCCO1 (stereo not given) | 0 | 0 | 0 | 0 | 0 | 0 | - | - | - | - | -
CC1=C(C(=O)N(C(C)C)C(C)C)CC(CC(=O)NC(c2ccccc2)c2ccccc2)C(=O)N1CCC1=CCCCC1 (stereo not given) | - | 0 | - | - | 0 | - | - | - | - | - | -
O=C(COc1ccccc1)Nc1nccs1 | 75 | 0 | 0 | 61 | 0 | 0 | 0 | 61 | 90 | 90 | 74
O=C(O)c1cc([N+](=O)[O-])ccc1Nc1ccccc1 | 0 | 0 | 0 | 0 | 0 | 0 | - | - | - | - | -
CCOc1ccccc1C1NC(=O)c2ccccc2N1 (stereo not given) | - | 0 | - | - | 0 | - | - | - | - | - | -
O=c1[nH]c(Nc2ccccc2)cc2cc(Br)ccc12 | 96 | 0 | 94 | 97 | 0 | 0 | 96 | 98 | 96 | 95 | 0
O=C(O)C(Oc1ccc2cc(-c3ccc(Cl)cc3)c(=O)oc2c1)c1ccccc1 (stereo not given) | 77 | 0 | 0 | 0 | 0 | 0 | 74 | 75 | 63 | 0 | 0
O=C1/C(=C\c2ccc(O)cc2)SC(=S)N1Cc1ccccc1 | 72.3 | 0 | 0 | 78.5 | 0 | 0 | 59.6 | 81.9 | 83.8 | 0 | 0
COc1cc(/C=N/Nc2ccc(C(=O)O)cc2)cc(OC)c1OC | 88.4 | 0 | 70.7 | 74.3 | 0 | 0 | 87.5 | 85.5 | 97.8 | 80.9 | 0
COc1ccc2sc3ccccc3c(=O)c2c1 | 88.0 | 0 | 81.3 | 73.9 | 0 | 0 | 0 | 0 | 77.9 | 53.3 | 0
O=C(Nc1ccc(F)cc1F)c1cc2ccccc2oc1=O | 0 | 0 | 62.6 | 0 | 0 | 0 | 0 | 0 | 0 | 53.5 | 0
Cc1cc(C)nc(NS(=O)(=O)c2ccc(NCN3C(=O)c4ccccc4C3=O)cc2)n1 | - | 0 | - | - | 0 | - | - | - | - | - | -
C/C(=N\NC(=O)c1cc2ccccc2cc1O)c1cccs1 | 93 | 0 | 89 | 86 | 0 | 0 | 0 | 94 | 101 | 96 | 0
COC(=O)CCC(=O)OC1(C)C(=O)C2=CN(CCCCO)C(c3ccc(OC)cc3)=CC2=C(Br)C1=O (stereo not given) | 0 | - | 0 | 0 | - | 0 | - | - | - | - | -
O=C(NCC(=O)N(CC1CCCO1)C(C(=O)NC1CCCC1)c1ccc(F)cc1)c1ccco1 (stereo not given) | 0 | 0 | 0 | 0 | 0 | - | - | - | - | - | -
CC(=O)N1CC=C2C(C#N)=C(N)C(C#N)(C#N)[C@H](c3ccoc3)[C@H]2C1 | 0 | 0 | 0 | 0 | 0 | 0 | - | - | - | - | -
